Test results from publication PMC2914325 (Nanomedicine (London, England), 2010).

Legend:
[1] = Absorption and fluorescence spectroscopy, quantum yield, TCSPC lifetime, TRES; format: physicochemical; details: for λem: 720 nm excitation; for τ (fluorescence lifetime): TCSPC, 773 nm excitation, 820 nm detection; for Φ (quantum yield): relative to ICG in DMSO
[2] = Aggregation / stability of probes in solvents; format: physicochemical
[3] = system: intradermal 4T1luc tumors in mouse ears; assay: High resolution noninvasive NIR imaging of intradermal ear tumors; format: in vivo, mouse (female balb/c); details: post-injection
Summary of the method: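 4T1luc cells (1×10^4) were implanted intradermally in each ear; n=3. From day 3, isoflurane-anaesthetised mice had glycerin-coated ears imaged at 800 nm (0.02 mm/pixel). Nanoparticles (0.10 mL, 4×10^13 particles/mL) or small-molecule probe (0.02 mL, 20 μM, 20% DMSO/water) were given i.v. by tail vein. Imaging was pre-, immediately post-, 4 h and 24 h post-injection, repeated days 8 and 15. Background-subtracted tumour ROI intensity was normalised to injected dose from vessel ROIs.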

[4] = system: subcutaneous 4T1luc tumors; assay: Whole-body planar fluorescence reflectance imaging; format: in vivo, mouse (male NCR nude); details: 24 hours post-injection, i.v., subcutaneous 4T1luc tumor
Summary of the method: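 Tumours were 2×10^5 4T1luc cells s.c. in the right shoulder; n=3. Mice received i.v. 100 μl small-molecule probe (20 μM, 20% DMSO/water) or 150 μL nanoparticles. Planar NIR reflectance images (755±35 nm excitation, 830 nm emission, 60 s) were taken at 1, 4 and 24 h, with white-light/X-ray reference. Organs were then imaged ex vivo. ROI mean intensities were compared by Student's t-test (α = 0.05).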

[5] = 20% DMSO/water, room temperature

| Compound | ε × 10^-3 ([1]; DMSO, room temperature) | λabs ([1]; DMSO, room temperature) | λem ([1]; DMSO, room temperature) | τ (fluorescence lifetime) ([1]; DMSO) | Φ (quantum yield) ([1]; DMSO) | aggregation ([2]; aqueous solutions) | λabs [1, 5] | λem [1, 5] | τ (fluorescence lifetime) ([1]; 20% DMSO/water) | Φ (quantum yield) ([1]; 20% DMSO/water) | stability in solvent ([2]; 20% DMSO/water) | time of peak tumor-to-normal contrast [3] | In vivo tumor contrast [4] |
| --- | --- | --- | --- | --- | --- | --- | --- | --- | --- | --- | --- | --- | --- |
| CC1(C)C(/C=C/C=C/C=C/C=C2/N(CCC(=O)O)c3ccc4ccccc4c3C2(C)C)=[N+](CCC(=O)[O-])c2ccc3ccccc3c21 [cypate] | 224 M^-1 cm^-1 | 790 nm | 817 nm | 0.97 ns | 0.12 | form non-emissive aggregates |  |  |  |  |  |  |  |
| cypate-cRGDfK |  |  |  |  |  |  | 790 nm | 804 nm | 0.24 ns | 0.036 | stable | 4 h | 1.32 +/- 0.13 |
